This note sets out measurements from ChEMBL document CHEMBL1949585, “Design, synthesis and evaluation of telomerase inhibitory, hTERT repressing, and anti-proliferation activities of symmetrical 1,8-disubstituted amidoanthraquinones” (Eur J Med Chem, 2012).

Assay [1] can be described thus: Inhibition of human TERT expression in H1299 cells at 1 uM after 24 hrs by secreted alkaline phosphatase reporter gene assay relative to control; values are per cent of control. To be noted: NCI-H1299. A general note: In a reporter assay the amount or activity of a reporter protein is the signal.
Assay [2] can be described thus: Inhibition of human TERT expression in H1299 cells at 100 uM after 24 hrs by secreted alkaline phosphatase reporter gene assay relative to control; values are per cent of control. To be noted: NCI-H1299.
Assay [3] can be described thus: Cytotoxicity against human H1299 cells assessed as cell growth at 100 uM after 48 hrs by MTT assay. Format: functional. To be noted: NCI-H1299, 48 h, read-out: Activity. Put shortly:
(§1)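 H1299 non-small lung cancer cells were grown in RPMI 1640 with 10% FBS and penicillin/streptomycin at 37 °C in 5% CO2. About 2×10³ cells were seeded per well and held 24 h, then washed with PBS and given fresh medium. Compound, freshly dissolved in DMSO and diluted in complete medium, was added for 48 h. MTT was read at 550 nm after SDS/DMF lysis at 37 °C for 16 h. Values are from three experiments, untreated = 100%, ±SD.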
A general note: Formazan colour is commonly taken as a measure of viable cells.

A short description of assay [4]: Cytotoxicity against human H1299 cells assessed as cell growth at 10 uM after 48 hrs by MTT assay. Type of assay: functional. The note with it: NCI-H1299, 48 h, read-out: Activity. Put shortly:
as §1

Assay [5] in a line: Cytotoxicity against human H1299 cells assessed as cell growth at 1 uM after 48 hrs by MTT assay. Format: functional. The note with it: NCI-H1299, 48 h, read-out: Activity. Put shortly:
as §1

Assay [6] is described as follows: Inhibition of human TERT expression in H1299 cells at 10 uM after 24 hrs by secreted alkaline phosphatase reporter gene assay relative to control; values are per cent of control. To be noted: NCI-H1299.

For the compound `COc1cccc2c1C(=O)c1c(O)c3c(c(O)c1C2=O)C[C@@](O)(C(=O)CO)C[C@@H]3O[C@H]1C[C@H](N)[C@H](O)[C@H](C)O1` [DOXORUBICIN], the level, % of control in assay [1] turned out to be 33%; in assay [2], 5%; in assay [6] it was 13%. In addition, in assay [3], the growth at 100 µM stood at 0%. The growth at 10 µM in assay [4] is 0%. In addition, the growth at 1 µM in assay [5] amounted to 17%.
In the case of `CCN(C)CC(=O)Nc1cccc2c1C(=O)c1c(NC(=O)CN(C)CC)cccc1C2=O`, the figures for the level, % of control in assay [1], in assay [2] and in assay [6] were 102%, 20% and 95%, respectively. The growth at 100 µM in assay [3] worked out at 73%. Also, the growth at 10 µM in assay [4] stood at 101%. The growth at 1 µM in assay [5] is 100%.
On to `CCCN(CCC)CCC(=O)Nc1cccc2c1C(=O)c1c(NC(=O)CCN(CCC)CCC)cccc1C2=O`, for which the level, % of control is 100% in assay [1], 4% in assay [2] and 100% in assay [6]. Moreover, the growth at 100 µM in assay [3] came out at 22%. Also, the growth at 10 µM in assay [4] is 99%. For the same compound, in assay [5], the growth at 1 µM turned out to be 94%.
As for `CCCN(CCC)CC(=O)Nc1cccc2c1C(=O)c1c(NC(=O)CN(CCC)CCC)cccc1C2=O`, the level, % of control in assay [1] was found to be 105%; in assay [2] it was 94%; in assay [6] it was 101%. In assay [3], the growth at 100 µM is 66%. Moreover, the growth at 10 µM in assay [4] was found to be 76%. For the same compound, in assay [5], the growth at 1 µM amounted to 90%.
`COC(=O)[C@@H](NCC(=O)Nc1cccc2c1C(=O)c1c(NC(=O)CN[C@H](C(=O)OC)c3ccccc3)cccc1C2=O)c1ccccc1`: the level, % of control amounted to 97% in assay [1], 42% in assay [2] and 74% in assay [6]. Besides, in assay [3], the growth at 100 µM was 18%. In addition, in assay [4], the growth at 10 µM came to 59%. Moreover, the growth at 1 µM in assay [5] was 77%.
Turning to `COC(=O)[C@H](CCSC)NCC(=O)Nc1cccc2c1C(=O)c1c(NC(=O)CN[C@@H](CCSC)C(=O)OC)cccc1C2=O`, the figures for the level, % of control in assay [1], in assay [2] and in assay [6] were 105%, 24% and 94%, respectively. The growth at 100 µM in assay [3] came to 60%. Further, the growth at 10 µM in assay [4] stood at 78%. Besides, in assay [5], the growth at 1 µM was 99%.
`COC(=O)[C@H](CC(C)C)NCC(=O)Nc1cccc2c1C(=O)c1c(NC(=O)CN[C@@H](CC(C)C)C(=O)OC)cccc1C2=O`: the level, % of control in assay [1] turned out to be 101%; in assay [2] it was 88%; in assay [6] it was 101%. Also, in assay [3], the growth at 100 µM worked out at 96%. For the same compound, in assay [4], the growth at 10 µM stood at 102%. Also, the growth at 1 µM in assay [5] amounted to 112%.
For `COC(=O)[C@H](C)NCC(=O)Nc1cccc2c1C(=O)c1c(NC(=O)CN[C@@H](C)C(=O)OC)cccc1C2=O`, the results for the level, % of control in assay [1], in assay [2] and in assay [6] were 99%, 67% and 93%, respectively. In assay [3], the growth at 100 µM stood at 96%. The growth at 10 µM in assay [4] is 104%. In assay [5], the growth at 1 µM was 98%.
For the compound `CCN(C)CCC(=O)Nc1cccc2c1C(=O)c1c(NC(=O)CCN(C)CC)cccc1C2=O`, the level, % of control stood at 110% in assay [1], 0% in assay [2] and 19% in assay [6]. The growth at 100 µM in assay [3] was found to be 12%. In addition, the growth at 10 µM in assay [4] was found to be 23%. Further, in assay [5], the growth at 1 µM was 96%.
Take `CN(C)CCC(=O)Nc1cccc2c1C(=O)c1c(NC(=O)CCN(C)C)cccc1C2=O`: the level, % of control was determined as 87% in assay [1], 0% in assay [2] and 20% in assay [6]. Moreover, the growth at 100 µM in assay [3] is 11%. The growth at 10 µM in assay [4] stood at 24%. For the same compound, the growth at 1 µM in assay [5] was determined as 93%.
Turning to `CNCCC(=O)Nc1cccc2c1C(=O)c1c(NC(=O)CCNC)cccc1C2=O`, the level, % of control in assay [1] was 101%; in assay [2] it was 22%; in assay [6], 97%. The growth at 100 µM in assay [3] is 33%. For the same compound, the growth at 10 µM in assay [4] turned out to be 107%. Moreover, the growth at 1 µM in assay [5] turned out to be 117%.
As for `COC(=O)[C@H](COC(C)(C)C)NCC(=O)Nc1cccc2c1C(=O)c1c(NC(=O)CN[C@@H](COC(C)(C)C)C(=O)OC)cccc1C2=O`, the level, % of control was 98% in assay [1], 98% in assay [2] and 94% in assay [6]. For the same compound, the growth at 100 µM in assay [3] was 91%. The growth at 10 µM in assay [4] stood at 128%. Moreover, the growth at 1 µM in assay [5] was found to be 127%.
Turning to `CCCN(C)CC(=O)Nc1cccc2c1C(=O)c1c(NC(=O)CN(C)CCC)cccc1C2=O`, the level, % of control in assay [1] stood at 85%; in assay [2], 45%; in assay [6], 87%. Moreover, in assay [3], the growth at 100 µM was 97%. Besides, the growth at 10 µM in assay [4] was 108%. Besides, the growth at 1 µM in assay [5] came to 108%.
`COC(=O)CN(C)CC(=O)Nc1cccc2c1C(=O)c1c(NC(=O)CN(C)CC(=O)OC)cccc1C2=O`: the figures for the level, % of control in assay [1], in assay [2] and in assay [6] were 106%, 73% and 95%, respectively. In addition, in assay [3], the growth at 100 µM amounted to 46%. Also, the growth at 10 µM in assay [4] turned out to be 88%. Also, the growth at 1 µM in assay [5] was determined as 71%.
For `CN(C)CC(=O)Nc1cccc2c1C(=O)c1c(NC(=O)CN(C)C)cccc1C2=O`, the figures for the level, % of control in assay [1], in assay [2] and in assay [6] were 93%, 84% and 96%, respectively. The growth at 100 µM in assay [3] was 57%. Also, in assay [4], the growth at 10 µM is 61%. Besides, in assay [5], the growth at 1 µM was found to be 72%.
In the case of `COC(=O)[C@H](NCC(=O)Nc1cccc2c1C(=O)c1c(NC(=O)CN[C@@H](C(=O)OC)C(C)C)cccc1C2=O)C(C)C`, the level, % of control in assay [1] is 91%; in assay [2] it was 45%; in assay [6], 95%. In addition, the growth at 100 µM in assay [3] was determined as 58%. Besides, in assay [4], the growth at 10 µM was 80%. Also, the growth at 1 µM in assay [5] is 88%.
Regarding `CCN(CC)CCC(=O)Nc1cccc2c1C(=O)c1c(NC(=O)CCN(CC)CC)cccc1C2=O`, the level, % of control was found to be 99% in assay [1], 0% in assay [2] and 35% in assay [6]. The growth at 100 µM in assay [3] was found to be 4%. The growth at 10 µM in assay [4] came to 30%. Also, in assay [5], the growth at 1 µM was found to be 97%.
Turning to `CC(C)CNCCC(=O)Nc1cccc2c1C(=O)c1c(NC(=O)CCNCC(C)C)cccc1C2=O`, the level, % of control came to 96% in assay [1], 0% in assay [2] and 29% in assay [6]. Further, the growth at 100 µM in assay [3] was found to be 0%. Besides, the growth at 10 µM in assay [4] came out at 4%. Moreover, the growth at 1 µM in assay [5] turned out to be 73%.
Take `COC(=O)[C@@H](C)NCC(=O)Nc1cccc2c1C(=O)c1c(NC(=O)CN[C@H](C)C(=O)OC)cccc1C2=O`: the level, % of control in assay [1] is 83%; in assay [2], 66%; in assay [6] it was 74%. In assay [3], the growth at 100 µM worked out at 10%. The growth at 10 µM in assay [4] worked out at 50%. Also, the growth at 1 µM in assay [5] was determined as 56%.
With `COC(=O)[C@@H](NCC(=O)Nc1cccc2c1C(=O)c1c(NC(=O)CN[C@H](C(=O)OC)C(C)C)cccc1C2=O)C(C)C`, the values for the level, % of control in assay [1], in assay [2] and in assay [6] were 100%, 0% and 49%, respectively. Besides, the growth at 100 µM in assay [3] was 86%. Also, the growth at 10 µM in assay [4] amounted to 90%. Also, the growth at 1 µM in assay [5] is 99%.
Regarding `O=C(CNCc1cccc(C(F)(F)F)c1)Nc1cccc2c1C(=O)c1c(NC(=O)CNCc3cccc(C(F)(F)F)c3)cccc1C2=O`, the values for the level, % of control in assay [1], in assay [2] and in assay [6] were 75%, 33% and 84%, respectively. In assay [3], the growth at 100 µM is 93%. For the same compound, the growth at 10 µM in assay [4] is 93%. Moreover, the growth at 1 µM in assay [5] came to 97%.
Regarding `O=C1c2c(O)ccc(O)c2C(=O)c2c(NCCNCCO)ccc(NCCNCCO)c21` [MITOXANTRONE], the level, % of control in assay [1] came out at 20%; in assay [2], 7%; in assay [6], 9%. The growth at 100 µM in assay [3] turned out to be 0%. Besides, the growth at 10 µM in assay [4] was 0%. In addition, in assay [5], the growth at 1 µM was 23%.
For the compound `CCNCC(=O)Nc1cccc2c1C(=O)c1c(NC(=O)CNCC)cccc1C2=O`, the level, % of control in assay [1] was 103%; in assay [2], 2%; in assay [6] it was 92%. Further, the growth at 100 µM in assay [3] was 17%. The growth at 10 µM in assay [4] amounted to 87%. In assay [5], the growth at 1 µM is 106%.
With `O=C(CCNCc1cc(F)cc(F)c1)Nc1cccc2c1C(=O)c1c(NC(=O)CCNCc3cc(F)cc(F)c3)cccc1C2=O`, the level, % of control in assay [1] was 98%; in assay [2], 3%; in assay [6] it was 100%. Further, the growth at 100 µM in assay [3] came to 6%. In addition, the growth at 10 µM in assay [4] was found to be 87%. The growth at 1 µM in assay [5] worked out at 93%.
As to `CC(C)CNCC(=O)Nc1cccc2c1C(=O)c1c(NC(=O)CNCC(C)C)cccc1C2=O`, the level, % of control in assay [1] was 110%; in assay [2], 77%; in assay [6], 86%. The growth at 100 µM in assay [3] came out at 28%. The growth at 10 µM in assay [4] worked out at 44%. The growth at 1 µM in assay [5] is 53%.
